According to PubChem BioAssay:
Active and inactive are the calls of the source.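 The calls were made as follows, unless noted: active = fluorescence slope after compound addition differing from the mean of all tested samples at 99.7% confidence, mostly higher but some lower; inactive = the rest.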

Experiments:
[1] = inhibitors of TNFa-induced NFkB p65 translocation, primary screen, imaging, HUVEC, MLSMR starter and 10KST1 sets (AID 438;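 active = inhibition above 20% together with a positive visual image hit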;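 also: compound added about 3h40 before a 20 min TNFalpha stimulation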;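 as to inhibition: signal is the nuclear over cytoplasmic p65 intensity ratio per well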); settings: HUVEC TNFa-induced p65 nuclear translocation; cell count: measured here: nuclei count (cytotoxicity indicator), at 2.08 µM; inhibition: at 2 µM, stronger effect = higher value, 0% TNFa-plus-vehicle, 100% no-TNFa wells
[2] = reduction of polyQ htt aggregates in cells – imaging, exon1htt(103Q)mCFP cells, high-content imaging, primary screen (AID 483;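 active = visual image review flags a hit and inhibition of aggregation exceeds 20%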;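 also: compound exposure lasted 3 days before fixation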;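 as to nuclei count: percent of the per-plate median nuclei count of sample wells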); settings: exon1htt(103Q)mCFP cell line, aggregate imaging, at 2 µM; inhibition of aggregation: stronger effect = higher value; nuclei count: measured here: cell count, toxicity
[3] = endothelial E-selectin expression blockers – imaging, HUVEC, immunofluorescence, MLSMR starter and 10KST1 sets, primary screen (AID 487;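 active = visually confirmed hit in the image check and inhibition above 20%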;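 as to inhibition: signal is fraction of cell area covered by stained E-selectin grains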;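 as to nuclei count: 100% = median nuclei count of all wells on the same plate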); settings: HUVEC TNFalpha-induced E-selectin immunofluorescence imaging, at 2 µM; inhibition: stronger effect = higher value; nuclei count: measured here: cell number, toxicity
[4] = molecular target: Voltage-gated potassium channel subunit beta-2 (Rattus norvegicus) (UniProt P62483); assay: inhibitors of rat Kvbeta2 reductase activity – biochemical, NADPH fluorescence, primary screen (AID 622;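 active = fluorescence slope higher than the sample average by over 3 SD, cut at about -0.22 in these data, passing the limit was not always enough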;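 also: slope of raw intensity against log time taken from 70 to 1610 s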); settings: recombinant KvBeta, 4-cyanobenzaldehyde reduction, at 10 µM, stronger effect = higher value
[5] = molecular target: Voltage-gated potassium channel subunit beta-2 (Rattus norvegicus) (UniProt P62483); assay: enhancers of rat Kvbeta2 NADPH turnover – biochemical, NADPH fluorescence, primary screen (AID 623;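 active = NADPH fluorescence slope more negative than the mean of all samples by about 3 SD, 99.7% confidence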;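 also: fluorescence intensity change per second fitted from 20 to 320 s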); settings: Recombinant KvBeta, NADPH fluorescence decrease slope, 10 min; at 10 µM; stronger effect = lower value
[6] = molecular target: Muscarinic acetylcholine receptor M4 (Homo sapiens) (UniProt P08173); assay: M4-linked GIRK flux change, two-sided – cell-based, HEK293 M4/GIRK, thallium flux, BTC-AM, M4 allosteric agonist project, primary screen (AID 625); settings: at 10 µM, actives lie on both sides;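 also: thallium influx through GIRK channels coupled to M4 in HEK293 cells with BTC-AM dye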
In short: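 assay system = HEK293 cells with M4 receptor and GIRK channels | medium = pH 7.3 thallium assay buffer | doses = 10 µM final, single point | timing = cells overnight at 37 °C, BTC-AM loading 1 h, reads 2 min total | signal = BTC-AM fluorescence, 1 Hz kinetic reads | read-out = post-addition slope, 15–24 s, of baseline-normalized fluorescence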

[7] = blockers of RIG-like receptor reporter activation – cell-based, Sendai virus stimulus, luciferase, 10K MLSCN set, TLR/RLR signaling modifier project, primary screen (AID 602276;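 active = inhibition at or above 50% at 10 µM; inactive = inhibition below 50%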;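 also: firefly luciferase from ISG56 promoter only with Renilla not read in this screen; 0% = Sendai virus plus DMSO and 100% = medium plus DMSO without virus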); settings: HEK293 RL24 IRF3 luciferase reporter, at 10 µM, stronger effect = higher value
[8] = TLR3 IRF3 reporter activation blockers – cell-based, poly I:C stimulus, luciferase, 10K MLSCN set, primary screen (AID 602277;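 active = inhibition of the reporter signal at or above 50%; inactive = inhibition below 50%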); settings: HEK293-TLR3 RL24 IRF3 luciferase reporter, at 10 µM, stronger effect = higher value

Chain of Voltage-gated potassium channel subunit beta-2 (Rattus norvegicus) (P62483 whole entry, looked up): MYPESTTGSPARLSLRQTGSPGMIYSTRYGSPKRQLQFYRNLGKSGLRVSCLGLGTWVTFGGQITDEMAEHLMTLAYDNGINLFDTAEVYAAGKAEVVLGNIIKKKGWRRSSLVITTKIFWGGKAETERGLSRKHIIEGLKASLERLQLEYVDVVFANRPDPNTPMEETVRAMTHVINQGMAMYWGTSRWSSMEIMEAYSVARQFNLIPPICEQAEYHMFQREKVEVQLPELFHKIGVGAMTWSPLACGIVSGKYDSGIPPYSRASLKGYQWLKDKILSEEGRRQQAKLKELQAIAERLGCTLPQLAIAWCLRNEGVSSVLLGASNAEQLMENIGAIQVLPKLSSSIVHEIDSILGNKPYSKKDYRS
Chain of Muscarinic acetylcholine receptor M4 (Homo sapiens) (P08173 whole entry, looked up): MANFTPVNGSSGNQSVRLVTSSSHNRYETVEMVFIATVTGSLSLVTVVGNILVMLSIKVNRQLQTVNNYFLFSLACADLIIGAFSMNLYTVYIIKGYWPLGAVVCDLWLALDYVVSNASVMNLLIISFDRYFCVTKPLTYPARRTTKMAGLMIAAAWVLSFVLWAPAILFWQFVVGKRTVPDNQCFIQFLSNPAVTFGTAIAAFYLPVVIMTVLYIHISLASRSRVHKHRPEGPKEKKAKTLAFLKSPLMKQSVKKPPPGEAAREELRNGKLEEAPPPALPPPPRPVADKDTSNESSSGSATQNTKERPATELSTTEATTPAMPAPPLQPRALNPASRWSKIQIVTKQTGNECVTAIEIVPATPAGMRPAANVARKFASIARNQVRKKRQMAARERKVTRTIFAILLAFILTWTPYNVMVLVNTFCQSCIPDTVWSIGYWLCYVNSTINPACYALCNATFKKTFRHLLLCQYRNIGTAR

Structure (SMILES)	cell count [1]	inhibition [1]	inhibition of aggregation [2]	nuclei count [2]	inhibition [3]	nuclei count [3]	fluorescence slope [4]	NADPH fluorescence slope [5]	fluorescence slope [6]	inhibition [7]	inhibition [8]
CCCC(CCC)n1[nH]c(=O)c2c(C)cc(C)nc21	357	3.8% (inactive)	7.5% (inactive)	105%	-29.5% (inactive)	114%	-0.47 (inactive)	3.6e-05 (inactive)	0.00554 (inactive)	3.13% (inactive)	4.22% (inactive)
COc1cccc(S(=O)(=O)Nc2cccnc2)c1	625	-15.2% (inactive)	-31.5% (inactive)	119%	-20.1% (inactive)	96.4%	-0.552 (inactive)	3.5e-05 (inactive)	0.00542 (inactive)	5.36% (inactive)	-3.49% (inactive)
COC(=O)C1=C(C)NC(=O)C1(NC(=O)CN1CCCC1=O)C(F)(F)F (stereo not drawn)	879	3.6% (inactive)	6.7% (inactive)	106%	-79.8% (inactive)	133%	-0.435 (inactive)	-7.2e-05 (inactive)	0.00621 (inactive)	9.49% (inactive)	21.7% (inactive)
Cc1ccc(Cl)cc1NC(=O)CSc1nnc(C)n1-c1ccccc1	783	-5.4% (inactive)	-28.9% (inactive)	100%	-16% (inactive)	96%	-0.551 (inactive)	-4.3e-05 (inactive)	0.00502 (inactive)	21.8% (inactive)	23.3% (inactive)
COCCn1nnnc1C(C(C)C)N(Cc1cccnc1)Cc1ccccc1Cl (stereo not drawn)	526	2.1% (inactive)	8.9% (inactive)	108%	-72.3% (inactive)	111%	-0.574 (inactive)	1.3e-05 (inactive)	0.00529 (inactive)	9.31% (inactive)	31.3% (inactive)
COc1ccc(C2c3c(-c4ccccc4O)n[nH]c3C(=O)N2CCc2ccc(OC)c(OC)c2)cc1 (stereo not drawn)	644	-22.4% (inactive)	17.2% (inactive)	68.1%	-37.6% (inactive)	114%	-0.616 (inactive)	5.9e-06 (inactive)	0.00748 (inactive)	17.4% (inactive)	21.5% (inactive)
COc1ccc(OC)c(NC(=O)CSc2ncccc2C(=O)O)c1	409	0% (inactive)	-10.4% (inactive)	7.1%	-120% (inactive)	125%	-0.495 (inactive)	-0.000268 (inactive)	0.00462 (inactive)	-1.78% (inactive)	9.5% (inactive)
CCOC(=O)c1ccc(N2C(=O)C3CC=CCC3C2=O)cc1 (stereo not drawn)	640	-6.3% (inactive)	-0.1% (inactive)	104%	40.6% (inactive)	101%	-0.545 (inactive)	-1.8e-05 (inactive)	0.00473 (inactive)	1.51% (inactive)	-1.14% (inactive)
Cc1cc(NC(=O)CCC(=O)N(CC2CCCO2)C(C(=O)NC2CCCC2)c2ccccc2C)no1 (stereo not drawn)	341	0% (inactive)	26.9% (inactive)	63.6%	-106% (inactive)	117%	-0.453 (inactive)	-5.7e-05 (inactive)	0.00469 (inactive)	20.9% (inactive)	21.7% (inactive)
COc1cccc(NC(=O)COc2ccccc2C(N)=O)c1	221	-1.2% (inactive)	19.1% (inactive)	83.6%	14.7% (inactive)	78%	-0.589 (inactive)	6.4e-05 (inactive)	0.00613 (inactive)	-78.1% (inactive)	-182% (inactive)
Cc1nc2ccccn2c1P(=O)(N1CCCCC1)N1CCCCC1	666	-11.7% (inactive)	-0.1% (inactive)	77%	-64.2% (inactive)	108%	-0.526 (inactive)	-1.7e-06 (inactive)	0.00464 (inactive)	20.1% (inactive)	20.6% (inactive)
Cc1nc(C)c(C(=O)OCC(=O)N2CCN(c3ccccc3)CC2)s1	700	-4.8% (inactive)	-3.6% (inactive)	99.4%	-18.7% (inactive)	102%	-0.567 (inactive)	-2e-05 (inactive)	0.00679 (inactive)	16.8% (inactive)	5.6% (inactive)
Cc1ccc(-c2cc(C(=O)NCc3ccc4c(c3)OCO4)no2)cc1	382	0.3% (inactive)	8.6% (inactive)	92.9%	17% (inactive)	101%	-0.315 (inactive)	-6.4e-05 (inactive)	0.00532 (inactive)	-10.4% (inactive)	-26.2% (inactive)
Cc1cc(C)n(-c2nc3ccccc3c(=O)n2OCCOc2ccccc2)n1	533	-9% (inactive)	-7.8% (inactive)	107%	-17.9% (inactive)	94.2%	-0.453 (inactive)	8.7e-05 (inactive)	0.00727 (inactive)	-12.3% (inactive)	-13.3% (inactive)
O=C(O)CCCCCNc1nc(=S)[nH]c2ccccc12	494	-7.5% (inactive)	20% (inactive)	102%	9.6% (inactive)	105%	-0.384 (inactive)	2.9e-05 (inactive)	0.0068 (inactive)	11.5% (inactive)	19.2% (inactive)
COc1ccc(-c2nnc(SCC#N)o2)cc1	333	-8.7% (inactive)	29.7% (active)	86%	24.6% (inactive)	102%	-0.511 (inactive)	-2.6e-05 (inactive)	0.00472 (inactive)	-8.24% (inactive)	-31.5% (inactive)
Cc1cc(C(F)F)n2ncc(C(=O)NC3CCCCCC3)c2n1	354	0% (inactive)	-4.8% (inactive)	106%	1.4% (inactive)	113%	-0.569 (inactive)	-7.1e-05 (inactive)	0.00445 (inactive)	15.9% (inactive)	15.5% (inactive)
COc1cccc(-c2nc(-c3ccc(NC(=O)Cc4ccccc4OC)cc3)no2)c1	429	-1.8% (inactive)	-12.3% (inactive)	95.4%	-68.2% (inactive)	116%	-0.561 (inactive)	-1.4e-06 (inactive)	0.0119 (active)	13% (inactive)	-45.2% (inactive)
O=C(CCCN1C(=O)c2ccccc2C1=O)Oc1ccc(F)cc1	735	-11.6% (inactive)	-0.5% (inactive)	106%	17.3% (inactive)	96.8%	-0.512 (inactive)	1.4e-05 (inactive)	0.00485 (inactive)	12.5% (inactive)	18.6% (inactive)
CCOC(=O)c1ccc(NC2OC(=O)c3ccccc32)cc1 (stereo not drawn)	605	-54.1% (inactive)	6.4% (inactive)	106%	-85.2% (inactive)	118%	-0.216 (inactive)	-2.5e-05 (inactive)	0.00703 (inactive)	11.8% (inactive)	-21.4% (inactive)
COc1cc(OC)cc(C(=O)NCc2n[nH]c(=S)n2-c2ccccc2OC)c1	385	0% (inactive)	-6.2% (inactive)	112%	-29.2% (inactive)	83%	-0.329 (inactive)	-6.5e-05 (inactive)	0.00633 (inactive)	7.57% (inactive)	6.78% (inactive)
Cc1nn(-c2ccccc2)c2c1C(c1c(C)[nH]c(C#N)c1C)C(C#N)=C(N)O2 (stereo not drawn)	565	-13.4% (inactive)	9.2% (inactive)	86%	15.4% (inactive)	101%	-0.391 (inactive)	8.5e-05 (inactive)	0.00623 (inactive)	8.98% (inactive)	13% (inactive)
c1ccc(-c2noc(C34CC5CC(CC(C5)C3)C4)n2)nc1	362	10.2% (inactive)	17.1% (inactive)	98.3%	-53.7% (inactive)	102%	-0.554 (inactive)	-0.00016 (inactive)	0.00439 (inactive)	-32.9% (inactive)	-64.6% (inactive)
O=S(=O)(NC1=NCCC1)c1cccs1	524	-7% (inactive)	11% (inactive)	102%	27.1% (inactive)	103%	-0.353 (inactive)	-4.6e-05 (inactive)	0.00585 (inactive)	8.22% (inactive)	5.63% (inactive)
CC(C(=O)Oc1ccc2c(c1)OCO2)N1C(=O)c2ccccc2C1=O (stereo not drawn)	790	-10.1% (inactive)	9.8% (inactive)	104%	-33.5% (inactive)	101%	-0.609 (inactive)	-2.3e-05 (inactive)	0.00538 (inactive)	23.3% (inactive)	27.7% (inactive)
O=C(Nc1ccccc1)N(CCN1CCOCC1)Cc1ccccc1F	665	-4.1% (inactive)	-16.2% (inactive)	101%	-68% (inactive)	96.7%	-0.61 (inactive)	1.5e-05 (inactive)	0.00376 (inactive)	-14.2% (inactive)	-15.8% (inactive)
Cc1cccc(NC(=O)CN(C)S(=O)(=O)c2ccccc2)n1	536	-17.1% (inactive)	2.2% (inactive)	123%	-24.3% (inactive)	116%	-0.44 (inactive)	-7.5e-05 (inactive)	0.00526 (inactive)	15% (inactive)	15.7% (inactive)
COc1cc(OC)cc(-c2nc3cc(C)ccc3o2)c1	424	1.7% (inactive)	-2% (inactive)	90.1%	-55.4% (inactive)	99.4%	-0.55 (inactive)	-4.6e-05 (inactive)	0.00552 (inactive)	-23.5% (inactive)	-45.9% (inactive)
